Results taken from ChEMBL document CHEMBL1143166, “Derivatives of 4-amino-6-hydroxy-2-mercaptopyrimidine as novel, potent, and selective A3 adenosine receptor antagonists” (J Med Chem, 2008).

What was measured:
Adenosine receptor A1 = molecular target: T1, Adenosine receptor A1 (Homo sapiens, UniProt P30542); assay: Displacement of […] from human adenosine A1 receptor expressed in CHO cells; type: cell-based
T1 sequence (P30542 whole entry): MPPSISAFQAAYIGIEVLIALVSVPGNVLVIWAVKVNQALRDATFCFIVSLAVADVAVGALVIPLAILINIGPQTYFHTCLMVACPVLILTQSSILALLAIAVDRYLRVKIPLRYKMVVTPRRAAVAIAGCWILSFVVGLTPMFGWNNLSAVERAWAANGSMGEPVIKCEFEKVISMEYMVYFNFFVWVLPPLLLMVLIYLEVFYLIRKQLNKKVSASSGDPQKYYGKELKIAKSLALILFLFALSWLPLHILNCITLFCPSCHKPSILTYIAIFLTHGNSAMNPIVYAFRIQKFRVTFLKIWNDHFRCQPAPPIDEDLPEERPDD

Adenosine receptor A2a [1] = molecular target: T2, Adenosine receptor A2a (Homo sapiens, UniProt P29274); assay: Displacement of [3H]NECA from human adenosine A2A receptor expressed in CHO cells at 10 uM; type: cell-based
T2 sequence (P29274 whole entry): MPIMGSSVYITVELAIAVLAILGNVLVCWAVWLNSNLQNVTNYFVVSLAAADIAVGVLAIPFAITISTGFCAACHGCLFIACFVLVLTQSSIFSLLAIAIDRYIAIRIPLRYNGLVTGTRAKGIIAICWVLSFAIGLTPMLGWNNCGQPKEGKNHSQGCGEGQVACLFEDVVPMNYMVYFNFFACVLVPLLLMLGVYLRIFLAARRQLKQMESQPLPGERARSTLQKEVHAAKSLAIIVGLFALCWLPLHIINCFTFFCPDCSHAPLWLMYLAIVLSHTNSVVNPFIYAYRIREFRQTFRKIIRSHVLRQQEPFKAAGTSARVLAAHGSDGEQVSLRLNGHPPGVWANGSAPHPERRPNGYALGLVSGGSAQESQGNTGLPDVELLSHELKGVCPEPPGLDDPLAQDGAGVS
Outline: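 Membranes (80 µg) from hA2A-expressing CHO cells incubated 90 min at 25 °C in 50 mM Tris-HCl, 2 mM MgCl2, 2 U/mL ADA, pH 7.4, with 30 nM [3H]NECA and compound at 10 µM. Nonspecific binding defined with 100 µM NECA.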

Adenosine receptor A2a [2] = molecular target: T2, Adenosine receptor A2a; assay: Displacement of [3H]NECA from human adenosine A2A receptor expressed in CHO cells; type: cell-based
[3] = molecular target: T3, Adenosine receptor A1 (Homo sapiens) (UniProt P30542); assay: Displacement of […] from human adenosine A1 receptor expressed in CHO cells at 10 uM; type: cell-based
T3 sequence (whole entry): T1 sequence (P30542 whole entry)
Outline: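 Membranes (50 µg protein) from CHO cells stably expressing hA1 incubated 180 min at 25 °C in 50 mM Tris-HCl, 2 mM MgCl2, 2 U/mL ADA, pH 7.4, with 3 nM [3H]DPCPX and compound at 10 µM. Nonspecific binding defined with 50 µM R-PIA.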

Adenosine receptor A2b = molecular target: T4, Adenosine receptor A2b (Homo sapiens, UniProt P29275); assay: Antagonist activity at human adenosine A2B receptor expressed in CHO cells assessed as inhibition of NECA-mediated cAMP accumulation; type: functional, cell-based
T4 sequence (P29275 whole entry): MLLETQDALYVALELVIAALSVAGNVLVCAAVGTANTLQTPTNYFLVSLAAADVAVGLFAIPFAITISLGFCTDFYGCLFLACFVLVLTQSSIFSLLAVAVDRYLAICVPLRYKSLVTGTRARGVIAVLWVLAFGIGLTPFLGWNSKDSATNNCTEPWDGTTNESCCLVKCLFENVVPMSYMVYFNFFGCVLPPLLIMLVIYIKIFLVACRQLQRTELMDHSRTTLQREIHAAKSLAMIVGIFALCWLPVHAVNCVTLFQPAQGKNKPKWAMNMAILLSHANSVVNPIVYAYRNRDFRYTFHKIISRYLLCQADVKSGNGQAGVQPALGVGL
Outline: (§1)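 hA2B-transfected CHO cells grown 48 h after plating, then preincubated 15 min at 37 °C in DMEM with Ro20-1724 (20 µM) and ADA (1 U/mL). Compound (1 nM–10 µM; single-point 10 µM) given 15 min at 37 °C, then 100 nM NECA. Stopped with 0.4 N HCl, neutralized with KOH. cAMP by competitive binding to bovine adrenal binding protein with [3H]cAMP. Mean ± SEM, four experiments in triplicate.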

[4] = molecular target: T5, Adenosine receptor A2b (Homo sapiens) (UniProt P29275); assay: Antagonist activity at human adenosine A2B receptor expressed in CHO cells assessed as inhibition of NECA-mediated cAMP accumulation at 10 uM; type: functional, cell-based; outline: as §1
T5 sequence (whole entry): T4 sequence (P29275 whole entry)

[5] = molecular target: T6, Adenosine receptor A3 (Homo sapiens) (UniProt P0DMS8); assay: Displacement of [125I]AB-MECA from human adenosine A3 receptor expressed in CHO cells at 1 uM; type: cell-based
T6 sequence (whole entry): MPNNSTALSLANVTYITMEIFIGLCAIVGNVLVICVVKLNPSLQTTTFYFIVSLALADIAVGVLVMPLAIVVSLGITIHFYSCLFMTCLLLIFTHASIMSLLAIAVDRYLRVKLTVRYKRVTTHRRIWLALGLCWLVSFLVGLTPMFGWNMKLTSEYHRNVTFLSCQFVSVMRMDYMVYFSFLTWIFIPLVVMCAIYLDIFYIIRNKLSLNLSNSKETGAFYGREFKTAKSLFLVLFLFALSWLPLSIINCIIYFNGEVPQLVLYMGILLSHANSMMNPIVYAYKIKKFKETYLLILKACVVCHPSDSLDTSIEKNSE

| Ki (Adenosine receptor A1) | inhibition (Adenosine receptor A2a [1]) | Ki (Adenosine receptor A2a [2]) | inhibition [3] | IC50 (Adenosine receptor A2b) | inhibition [4] | inhibition [5] | Compound |
| --- | --- | --- | --- | --- | --- | --- | --- |
| 5470 nM | 30% |  |  |  |  |  | CCCOc1cc(NC(C)=O)nc(SCCC)n1 |
| 1460 nM |  | 71 nM |  |  |  |  | CCCOc1cc(NC(=O)CC)nc(SCCC)n1 |
|  |  | 1120 nM | 7% |  |  |  | CCCOc1cc(NC(C)=O)nc(SC)n1 |
|  | 33% |  | 43% |  |  |  | CCCSc1nc(NC(C)=O)cc(OCC2CCCCC2)n1 |
|  | 21% |  | 2% |  |  | 51% | CCC(=O)Nc1cc(OC)nc(SC)n1 |
| 2440 nM | 36% |  |  |  |  |  | CCCSc1nc(NC(C)=O)cc(OCc2ccccc2)n1 |
| 486 nM | 4% |  |  |  |  |  | CCCSc1nc(NC(=O)CC)cc(OC)n1 |
| 582 nM | 41% |  |  |  |  |  | CCCSc1nc(NC(C)=O)cc(OCc2cccc(Cl)c2)n1 |
|  | 29% |  | 30% |  |  | 49% | COc1cc(NC(C)=O)nc(SC)n1 |
|  | 10% |  | 43% |  |  |  | CCCSc1nc(NC(C)=O)cc(OC)n1 |
| 2440 nM | 47% |  |  | > 10000 nM | 0% |  | CCCSc1nc(NC(C)=O)cc(OCc2ccc(OC)cc2)n1 |

More lines, now with the values behind:

| Compound | Ki (Adenosine receptor A1) | inhibition (Adenosine receptor A2a [1]) | Ki (Adenosine receptor A2a [2]) | inhibition [3] | IC50 (Adenosine receptor A2b) | inhibition [4] | inhibition [5] |
| --- | --- | --- | --- | --- | --- | --- | --- |
| CCCSc1nc(NC(C)=O)cc(OCc2ccc(Cl)cc2)n1 |  | 43% |  | 17% | > 10000 nM | 0% |  |
| CCSc1nc(NC(C)=O)cc(OCc2ccc(Cl)cc2)n1 | 4480 nM | 56% |  |  | > 10000 nM | 10% |  |
| CCCSc1nc(NC(C)=O)cc(OCc2ccc(Cl)cc2Cl)n1 |  | 29% |  | 46% |  |  |  |
| CCCSc1nc(NC(C)=O)cc(OCc2ccccc2Cl)n1 | 1840 nM |  | 4150 nM |  |  |  |  |
| CCCCSc1nc(NC(C)=O)cc(OCc2ccc(Cl)cc2)n1 |  | 26% |  | 0% |  |  |  |
| CCCOc1cc(NC(=O)CC)nc(SC)n1 |  |  | 398 nM | 19% |  |  |  |
| CCCOc1cc(NC(C)=O)nc(SCc2ccccc2)n1 |  | 23% |  | 34% |  |  |  |
| CCCSc1nc(NC(C)=O)cc(OCCc2ccccc2)n1 | 2080 nM | 27% |  |  | > 10000 nM | 13% |  |
